In ChEMBL document CHEMBL1137710, “Synthesis and in vitro antitumor activity of new quinoxaline derivatives” (2009):

How the values were obtained:
Format in all cases: functional
[1] = Growth inhibition of human Hs 578T cells after 48 hrs by sulforhodamine B assay
Summary of the method: (§1)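 NCI 60-human-tumor-cell-line panel, with compounds tested over a 5-log dose range. Values are taken from dose-response curves as log10 molar concentrations: GI50 is 50% net growth inhibition, TGI is total growth inhibition, and LC50 is 50% net cell death.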

[2] = test system: IGROV-1; experiment: Growth inhibition of human IGROV1 cells after 48 hrs by sulforhodamine B assay; details: IGROV-1, 48 h; summary of the method: as §1
[3] = test system: NCI-H460; experiment: Growth inhibition of human NCI-H460 cells after 48 hrs by sulforhodamine B assay; details: NCI-H460, 48 h; summary of the method: as §1
[4] = test system: EKVX; experiment: Growth inhibition of human EKVX cells after 48 hrs by sulforhodamine B assay; summary of the method: as §1
[5] = test system: MCF7; experiment: Anticancer activity against human MCF7 cells assessed as cell growth at 100 uM after 48 hrs by sulforhodamine B assay; details: MCF7, 48 h, read-out: Activity
[6] = test system: MCF7; experiment: Growth inhibition of human MCF7 cells after 48 hrs by sulforhodamine B assay; details: MCF7, 48 h; summary of the method: as §1
[7] = test system: SK-MEL-5; experiment: Growth inhibition of human SK-MEL-5 cells after 48 hrs by sulforhodamine B assay; details: SK-MEL-5, 48 h; summary of the method: as §1
[8] = test system: SF-539; experiment: Growth inhibition of human SF539 cells after 48 hrs by sulforhodamine B assay; details: SF-539, 48 h; summary of the method: as §1
[9] = test system: SF-268; experiment: Anticancer activity against human SF268 cells assessed as cell growth at 100 uM after 48 hrs by sulforhodamine B assay; details: SF-268, 48 h, read-out: Activity
[10] = test system: A498; experiment: Growth inhibition of human A498 cells after 48 hrs by sulforhodamine B assay; details: A498, 48 h; summary of the method: as §1
[11] = test system: SR; experiment: Growth inhibition of human SR cells after 48 hrs by sulforhodamine B assay
Summary of the method: (§2)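 Run in the NCI 60-human-tumour-cell-line panel, tested over a 5-log dose range. Dose–response curves gave three values per cell line, each as a log10 molar concentration: GI50 (50% inhibition of net cell growth), TGI (total inhibition of net growth) and LC50 (50% net cell death). The mean graph midpoint is the arithmetic mean over all lines, with insensitive lines entered at the highest concentration tested.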

[12] = test system: PC-3; experiment: Growth inhibition of human PC3 cells after 48 hrs by sulforhodamine B assay; details: PC-3, 48 h; summary of the method: as §1
[13] = test system: KM12; experiment: Growth inhibition of human KM12 cells after 48 hrs by sulforhodamine B assay; details: KM12, 48 h; summary of the method: as §1
[14] = test system: RXF 393; experiment: Growth inhibition of human RXF393 cells after 48 hrs by sulforhodamine B assay; details: RXF 393, 48 h; summary of the method: as §1
[15] = test system: SK-MEL-2; experiment: Growth inhibition of human SK-MEL-2 cells after 48 hrs by sulforhodamine B assay; details: SK-MEL-2, 48 h; summary of the method: as §1
[16] = test system: SNB-75; experiment: Growth inhibition of human SNB75 cells after 48 hrs by sulforhodamine B assay; details: SNB-75, 48 h; summary of the method: as §2
[17] = test system: BT-549; experiment: Growth inhibition of human BT549 cells after 48 hrs by sulforhodamine B assay; details: BT-549, 48 h; summary of the method: as §1
[18] = test system: LOX IMVI; experiment: Growth inhibition of human LOXIMVI cells after 48 hrs by sulforhodamine B assay; summary of the method: as §1
[19] = test system: HOP-92; experiment: Growth inhibition of human HOP92 cells after 48 hrs by sulforhodamine B assay; details: HOP-92, 48 h; summary of the method: as §1
[20] = test system: DU-145; experiment: Growth inhibition of human DU145 cells after 48 hrs by sulforhodamine B assay; details: DU-145, 48 h; summary of the method: as §1
[21] = test system: NCI-H226; experiment: Growth inhibition of human NCI-H226 cells after 48 hrs by sulforhodamine B assay; details: NCI-H226, 48 h; summary of the method: as §1
[22] = test system: ACHN; experiment: Growth inhibition of human ACHN cells after 48 hrs by sulforhodamine B assay
[23] = test system: HCT-15; experiment: Growth inhibition of human HCT15 cells after 48 hrs by sulforhodamine B assay; details: HCT-15, 48 h; summary of the method: as §1
[24] = test system: SK-MEL-28; experiment: Growth inhibition of human SK-MEL-28 cells after 48 hrs by sulforhodamine B assay; details: SK-MEL-28, 48 h; summary of the method: as §1
[25] = test system: UACC-62; experiment: Growth inhibition of human UACC62 cells after 48 hrs by sulforhodamine B assay; details: UACC-62, 48 h; summary of the method: as §2
[26] = test system: NCI-H460; experiment: Anticancer activity against human NCI-H460 cells assessed as cell growth at 100 uM after 48 hrs by sulforhodamine B assay; details: NCI-H460, 48 h, read-out: Activity
[27] = test system: SF-268; experiment: Growth inhibition of human SF268 cells after 48 hrs by sulforhodamine B assay; details: SF-268, 48 h; summary of the method: as §1
[28] = test system: SN12C; experiment: Growth inhibition of human SN12C cells after 48 hrs by sulforhodamine B assay; summary of the method: as §2
[29] = test system: MOLT-4; experiment: Growth inhibition of human MOLT4 cells after 48 hrs by sulforhodamine B assay; details: MOLT-4, 48 h; summary of the method: as §1
[30] = read-out: pLC50 (the source's name) (converted)

Nc1cc(N)c2nc(-c3ccccc3)c(NCc3ccc(F)cc3)nc2c1
GI50 [1]: 4.9 µM
CC50 [1, 30]: > 100 µM
TGI ([1]; read-out: pTGI (converted)): > 100 µM
GI50 [2]: 3.09 µM
CC50 [2, 30]: > 100 µM
TGI ([2]; read-out: pTGI (converted)): > 100 µM
GI50 [3]: 4.07 µM
LC50 (50% net cell kill) [3]: > 100 µM
TGI ([3]; read-out: pTGI (converted)): 25.7 µM
GI50 [4]: 1.91 µM
LC50 (50% net cell kill) [4]: 8.71 µM
TGI ([4]; read-out: pTGI (converted)): 4.07 µM
growth at 100 µM [5]: 1%
GI50 [6]: 3.02 µM
CC50 [6, 30]: > 100 µM
TGI ([6]; read-out: pTGI (converted)): > 100 µM
GI50 [7]: 1.86 µM
CC50 [7, 30]: 6.92 µM
TGI ([7]; read-out: pTGI (converted)): 3.63 µM
GI50 [8]: 1.82 µM
LC50 [8]: 6.92 µM
TGI ([8]; read-out: pTGI (converted)): 3.55 µM
growth at 100 µM [9]: 1%
GI50 [10]: 17 µM
CC50 [10, 30]: 57.5 µM
TGI ([10]; read-out: pTGI (converted)): 30.9 µM
GI50 [11]: 4.07 µM
LC50 (concentration giving 50% net cell death) [11]: > 100 µM
TGI ([11]; read-out: pTGI (converted)): > 100 µM
GI50 [12]: 3.47 µM
CC50 [12, 30]: > 100 µM
TGI ([12]; read-out: pTGI (converted)): 15.5 µM
GI50 [13]: 2.82 µM
LC50 (50% net cell kill) [13]: > 100 µM
TGI ([13]; read-out: pTGI (converted)): 7.41 µM
GI50 [14]: 12.3 µM
CC50 [14, 30]: 60.3 µM
TGI ([14]; read-out: pTGI (converted)): 26.9 µM
GI50 [15]: 5.25 µM
CC50 [15, 30]: > 100 µM
TGI ([15]; read-out: pTGI (converted)): > 100 µM
GI50 [16]: 2.14 µM
LC50 [16]: > 100 µM
TGI ([16]; read-out: pTGI (converted)): 5.01 µM
GI50 [17]: 1.7 µM
CC50 [17, 30]: 6.31 µM
TGI ([17]; read-out: pTGI (converted)): 3.24 µM
GI50 [18]: 1.51 µM
LC50 [18]: 6.61 µM
TGI ([18]; read-out: pTGI (converted)): 3.16 µM
GI50 [19]: 3.31 µM
LC50 (50% net cell death) [19]: > 100 µM
TGI ([19]; read-out: pTGI (converted)): 6.92 µM
GI50 [20]: 1.51 µM
CC50 [20, 30]: 9.77 µM
TGI ([20]; read-out: pTGI (converted)): 3.8 µM
GI50 [21]: 22.4 µM
LC50 [21]: > 100 µM
TGI ([21]; read-out: pTGI (converted)): 47.9 µM
GI50 [22]: 1.7 µM
CC50 [22, 30]: 5.62 µM
TGI ([22]; read-out: pTGI (converted)): 3.09 µM
GI50 [23]: 3.31 µM
LC50 [23]: > 100 µM
TGI ([23]; read-out: pTGI (converted)): 19.1 µM
GI50 [24]: 1.91 µM
CC50 [24, 30]: 7.41 µM
TGI ([24]; read-out: pTGI (converted)): 3.8 µM
GI50 [25]: 15.5 µM
CC50 [25, 30]: 56.2 µM
TGI ([25]; read-out: pTGI (converted)): 29.5 µM
growth at 100 µM [26]: 1%
GI50 [27]: 2.82 µM
LC50 [27]: 40.7 µM
TGI ([27]; read-out: pTGI (converted)): 7.59 µM
GI50 [28]: 7.59 µM
CC50 [28, 30]: 64.6 µM
TGI ([28]; read-out: pTGI (converted)): 23.4 µM
GI50 [29]: > 100 µM
LC50 [29]: > 100 µM
TGI ([29]; read-out: pTGI (converted)): > 100 µM
